Assay outcomes from PubChem BioAssay.
NF-kB neuron act – compounds increasing NF-kB expression in human neuronal cells. NF-kB reporter expression; hits give high values. fold change at 12.5 µM. 190,000 compounds, 1.6% hits. AID 1239; in the data active = fold change above about 3.3
FLuc inhib CS – inhibits firefly luciferase, flagging false hits in luciferase inhibition screens; 200,000 compounds, 1.5% hits; AID 1006; ATPLite firefly luciferase biochemical luminescence, 10 min; inhibition, % at 10 µM;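 active = inhibition above about 50% when tested at 10 µM, limit read from the data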
Target sequence (P08659 whole entry, looked up): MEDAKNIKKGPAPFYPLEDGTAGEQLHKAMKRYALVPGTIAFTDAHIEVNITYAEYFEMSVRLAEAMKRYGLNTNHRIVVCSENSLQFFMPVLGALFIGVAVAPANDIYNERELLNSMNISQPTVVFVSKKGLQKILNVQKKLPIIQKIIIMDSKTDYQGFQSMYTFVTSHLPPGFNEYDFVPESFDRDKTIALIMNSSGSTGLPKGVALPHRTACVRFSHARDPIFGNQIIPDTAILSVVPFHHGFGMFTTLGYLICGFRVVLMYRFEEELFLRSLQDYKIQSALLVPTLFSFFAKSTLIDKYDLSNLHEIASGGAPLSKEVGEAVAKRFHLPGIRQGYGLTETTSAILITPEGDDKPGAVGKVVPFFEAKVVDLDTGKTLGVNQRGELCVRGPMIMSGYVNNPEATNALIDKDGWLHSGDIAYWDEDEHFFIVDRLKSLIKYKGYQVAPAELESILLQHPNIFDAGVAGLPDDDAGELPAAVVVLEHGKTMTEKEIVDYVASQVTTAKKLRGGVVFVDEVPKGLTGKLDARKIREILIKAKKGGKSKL
STAT1 activator – activators of IFN-gamma induced STAT1 signaling; 200,000 compounds, 2.6% hits; NIH 3T3 STAT1-luciferase reporter, luminescence; 100% = IFN-gamma alone, no compound; activation (% of control), % at 5.5 µM;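 active = activation above the screen-wide mean activation plus 3 SD, cut at about 130% in these data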;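 note: raw ratio to IFN-gamma control signal so 100% means no change and 0% no light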
APP transl inh – APP translation inhibition | SH-SY5Y APP 5'UTR-luciferase reporter, luminescence | 190,000 compounds, 0.82% hits | inhibition, % at 2 µM;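 active = inhibition above a set limit, derived from the sample mean plus 3 SD, cut at about 45% in these data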
FLuc stim CS – affects firefly luciferase, flagging false hits in luciferase stimulation screens; P08659; 200,000 tested, under 10 active; AID 1027; activation factor at 10 µM; ATPlite luciferase biochemical, luminescence, 10 min; 0 = ATP-free wells, 1 = DMSO control;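 active = luciferase activation factor, scaled between plate controls, of at least 2 with compound at 10 µM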
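Assay system: Luciferase/luciferin detection reagent, cell-free biochemical luciferase assay / Read-out: luciferase activation / Benchmarks: No-ATP low control, compound-free enzyme-plus-ATP high control / Medium: PBS buffer for ATP / Detection: luminescence measurement of luciferase light output / Schedule: 10 min at ambient temperature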
APP 5'UTR act – activates APP 5'UTR luciferase reporter; AID 1276; 190,000 compounds, 1% hits; SH-SY5Y APP 5'UTR luciferase reporter, luminescence; zero percent = DMSO vehicle wells; activation, % at 2 µM;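 active = activation above a set limit, based on mean plus 3 SD of controls, cut at about 140% in these data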
STAT1 act conf – STAT1 activation, confirmation assay; 1,200 compounds, 97% hits; NIH 3T3 STAT1-luciferase reporter, IFN-gamma potentiation, luminescence; 100% = IFN-gamma EC80 alone, no compound; shares compounds with STAT1 activator; activation (% of control), % at 5.7 µM;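 active = activation above a set limit carried over from the earlier primary STAT1 screen, cut at about 140% in these data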;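 note: simple ratio to median IFN-gamma plus DMSO wells so 0% means no light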
NFkB act – activates NF-kappaB, counter-screen to STAT1 activators | 1,200 compounds, 43% hits | shares compounds with STAT1 activator | HEK293T NF-kB luciferase reporter, TNF-alpha stimulated, luminescence; 100% = TNF-alpha with vehicle only | activation (% of control), % at 5.7 µM;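 active = activation above the mean of solvent-only control wells plus 3 SD, set per campaign, cut at about 130% in these data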;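 note: TNF-alpha given at a submaximal dose yielding about 80% of full reporter signal; values are well signal over median control so 100% means no change and 0% no light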
STAT3 act STAT1c – counter-screen for STAT1 activators: human STAT3 activation. shares compounds with STAT1 activator. U3A cells STAT3-luciferase reporter, IL-6, luminescence; cells lack STAT1; 100 = IL-6 alone, no compound effect. AID 1316. activation (% of control), % at 5.7 µM. 1,200 compounds, 46% hits;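 active = activation above the solvent-only control well mean plus 3 SD, set per plate batch, cut at about 110% in these data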;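 note: 0% = no luminescence and 100% = median IL-6 plus DMSO wells; higher means more STAT3 reporter activation so hits are non-selective activators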
Numbers without * were called inactive; · = not tested or not shown. Rows were chosen to be rich in hits. Some 4.8% of all compounds tested hit in one or more screens of this group.

SMILES	NF-kB neuron act	FLuc inhib CS	STAT1 activator	APP transl inh	FLuc stim CS	APP 5'UTR act	STAT1 act conf	NFkB act	STAT3 act STAT1c
Cc1ccccc1NC(=O)C1Cc2ccccc2CN1C(=O)OCc1ccccc1 (stereo not given)	0.93	-6.2	98.8	-20.4	1.1	20.4	·	·	·
Cc1cc2nc(-c3ccc(NC(=O)C(C)C)cc3)oc2cc1C	3.39*	11.7	179.6*	-140.1	0.9	140.1*	237.4*	146.3*	118.1*
O=C(O)/C=C/c1cccc(OCc2ccccc2)c1	1.4	15.4	108.8	-6.7	0.8	6.7	·	·	·
Nc1ccc2oc(CCc3ccccc3)nc2c1	2.58	8.9	161.0*	-117.5	0.9	117.5	177.4*	142.7*	116.4*
C/C(=N\NC(=O)COc1ccccc1-c1ccccc1)c1ccccn1	0.37	0.9	93.3	62.0*	1	-62.0	·	·	·
COc1ccc(-n2ncc3c(NC(C)C)ncnc32)cc1	3.97*	77.0*	151.0*	-150.7	0.2	150.7*	246.2*	109.1	95.6
Cc1ccc(-c2nnc3cccc(Cl)n23)cc1	0.89	1.1	104.3	-44.0	1	44.0	·	·	·
CCOC(=O)c1sc(NC(=O)c2cc3c(s2)CCC(C)C3)nc1C (stereo not given)	1.7	0.0	97.9	-16.3	1	16.3	·	·	·
C=CCO/N=C(/C)c1ccc(Oc2cnccn2)cc1	1.29	-2.1	108.4	-6.5	1	6.5	·	·	·
N/C(=N\OC(=O)COc1ccccc1Cl)c1ccccn1	7.3*	33.8	178.0*	-201.4	0.7	201.4*	207.4*	139.4*	115.6*
CN(C)c1nc(N)nc(CSc2nc3cc(Cl)ccc3o2)n1	2.02	-1.7	152.2*	-10.9	1	10.9	141.9*	121.7	89.8
Cc1oc(-c2ccc(-c3ccccc3)cc2)nc1CN(C)C1CCOC1 (stereo not given)	2.34	25.5	165.3*	-79.2	0.7	79.2	191.6*	144.0*	116.7*
COc1ccc(-c2ccc3ccccc3n2)cc1OC	3.3*	15.2	170.2*	-142.9	0.8	142.9*	194.6*	135.6*	111.2*
O=C(COc1ccccc1)Nc1ccc(NC(=O)c2ccco2)cc1	1.31	0.4	106.9	-17.9	1	17.9	·	·	·
COc1cccc(-c2nc(-c3ccc(NC(=O)c4cccnc4)cc3)no2)c1	1.03	-2.9	102.4	-2.0	1	2.0	·	·	·
Cc1cc(/C=C(\C#N)C(=O)NCc2cccs2)c(C)n1-c1ccccc1F	1.18	49.4	151.1*	-114.6	0.5	114.6	169.0*	130.3	121.4*
O=C(Nc1nc2ccccc2s1)c1ccc(OCC2CCCO2)cc1 (stereo not given)	1.58	73.7*	177.4*	-121.8	0.3	121.8	247.8*	102.7	96.7
NNC(=O)c1ccc2ccccc2n1	1.21	-5.2	97.5	-24.3	1.1	24.3	·	·	·
Cc1ccc(Nc2cc(C)nn2-c2nc(C)cc(=O)[nH]2)cc1	0.14	-5.2	232.2*	92.1*	1.1	-92.1	181.3*	167.2*	87.8
Cc1ccc(C)c(NC(=O)c2ccccn2)c1	1.59	7.9	112.1	-16.8	0.9	16.8	·	·	·
Cc1ccc2oc(-c3ccc(C)c(NC(=S)NC(=O)c4cccs4)c3)nc2c1	3.44*	12.0	153.9*	-221.5	0.9	221.5*	145.3*	119.1	131.6*
O=C(COC(=O)c1cnccn1)Nc1ccc2c(c1)OCO2	1.15	-5.1	94.2	0.1	1.1	-0.1	·	·	·
COc1ccc(-c2cc(=O)c3ccccc3s2)cc1	5.62*	67.1*	179.0*	-133.9	0.3	133.9	222.9*	136.3*	119.5*
CCOC(=O)C1CCCN(c2oc(-c3ccc(OC)cc3)nc2C#N)C1 (stereo not given)	0.99	-1.0	93.8	9.0	1	-9.0	·	·	·
COc1ccc(Br)cc1/C(C)=N/NC1=NCCN1	0.83	-6.8	84.4	12.7	1.1	-12.7	·	·	·
SMILES	NF-kB neuron act	FLuc inhib CS	STAT1 activator	APP transl inh	FLuc stim CS	APP 5'UTR act	STAT1 act conf	NFkB act	STAT3 act STAT1c
COc1ccc(C(=O)Nc2cc(Cl)ccc2C(=O)O)cc1	1.31	32.5	112.3	-6.3	0.7	6.3	·	·	·
Cc1nc2cc(NC(=O)Nc3ccc(Br)cc3)ccc2o1	2.92	42.7	162.2*	-154.3	0.6	154.3*	208.6*	134.9*	102.7
CC(=O)N(C)c1ccc(N=Nc2c(C)[nH]n(C(N)=S)c2=O)cc1	4.54*	49.0	147.8*	-139.3	0.5	139.3*	·	·	·
S=C(Nc1ccc(Cl)cc1)c1nc2ccccc2[nH]1	2.49	66.3*	167.3*	·	0.3	·	191.7*	134.4*	101.7
O=C(Nc1ccc(-c2noc(-c3cccs3)n2)cc1)c1cccnc1	3.84*	4.1	156.6*	-110.4	1	110.4	196.9*	136.0*	109.3
Clc1ccc(-n2ncc3c(NCCCn4ccnc4)ncnc32)cc1	1.85	4.6	123.8	10.9	1	-10.9	·	·	·
Cc1ccc(COc2ccc(/C=N/O)cc2)cc1	6.3*	32.9	176.1*	-89.1	0.7	89.1	202.9*	136.3*	128.8*
Cc1ccc(Nc2ncc3c(n2)CC(C)(C)CC3=O)cc1	5.15*	46.0	179.0*	-157.9	0.5	157.9*	194.4*	138.7*	118.9*
CNC(=O)Nc1ccc2nc(C)sc2c1	1.42	4.5	99.0	-11.3	1	11.3	·	·	·
N#C/C(=C\c1ccc(N2CCOCC2)o1)c1ccccc1	1.9	15.8	160.7*	-27.6	0.8	27.6	234.8*	149.9*	126.5*
C=CCOc1cccc(NC(=O)c2ccccc2SC)c1	1.29	-2.6	101.3	1.8	1	-1.8	·	·	·
Cn1c(SCn2nnc3ccccc3c2=O)nc2ccccc2c1=O	0.97	-3.5	90.7	1.9	1	-1.9	·	·	·
Cc1cnc(-c2nnc(N(C)C(=O)c3cccnc3)s2)cn1	1.24	-1.3	108.7	-5.8	1	5.8	·	·	·
Nc1c(C(=O)c2ccccc2)oc2ccc(Br)cc12	3.97*	3.7	155.1*	-124.0	1	124.0	187.9*	136.5*	129.6*
CCn1c(C)nc2cc(C(=O)N/N=C/c3ccc(N4CCOCC4)cc3)ccc21	0.95	-0.1	108.3	-9.0	1	9.0	·	·	·
